Entries after “also recorded” stand apart in the source; their conditions may differ. Where two headings read alike, the source gives them in different places. Each block holds one molecule with its values, some of them ahead of it.
Experiments:
human GLO1 = conditions: cited from earlier work
mice = experiment: Observational assessment of toxicity after i.p. dosing; format: in vivo
[1] = target: T1, Recombinant human glyoxalase I (GLO1) (Homo sapiens, UniProt Q04760); experiment: Human Glyoxalase 1 enzyme assay; format: biochemical; conditions: for GLO1 inhibition compared with 8-MSQ, in words: SAR statement
T1 sequence (Q04760 2-184 limits assumed): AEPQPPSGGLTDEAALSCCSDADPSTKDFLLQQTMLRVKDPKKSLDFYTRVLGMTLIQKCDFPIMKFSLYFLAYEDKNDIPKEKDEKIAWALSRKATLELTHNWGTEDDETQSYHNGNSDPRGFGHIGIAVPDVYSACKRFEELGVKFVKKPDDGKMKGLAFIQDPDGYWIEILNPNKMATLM
How it was run: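 Recombinant human GLO1 (40 ng) was preincubated 15–20 min with test compound in 100 mM sodium phosphate, pH 7.0. Substrate was GSH and methylglyoxal (each from 100 mM stock) mixed in buffer and left 20 min at room temperature to form hemithioacetal, then added. DMSO ≤5% final. A240 read every minute for 8 min. Rates were normalized to the uninhibited control (100%) after no-enzyme background subtraction. IC50s were benchmarked against a reference N-hydroxypyridone inhibitor. Library screens used 200 and 50 µM fragment, with a >50% inhibition hit threshold.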

FVB/NJ mice [2] = experiment: Forced swim test; format: in vivo; conditions: 12.5 mg/kg i.p., 120 min before test, p=0.041
MG levels in brain = experiment: Brain methylglyoxal; format: in vivo; conditions: for MG per mg brain tissue: mice, 30-240 min post-dose, vehicle 1.1 ± 0.3
How it was run: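 Separate mouse cohort dosed i.p. at 12.5 or 25 mg/kg. Brains collected at 30, 60, 120 and 240 min post-dose, n=3 per time point. Under isoflurane, mice were perfused transcardially with PBS, then brains were weighed, flash-frozen and stored at −80 °C. Tissue was minced, extracted with acetonitrile, bead-homogenized, centrifuged and filtered (2 µm). MG was quantified by LC-MS/MS against an 11-point 5–5000 ng/mL curve spiked into blank brain, expressed per mg wet tissue.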

FVB/NJ mice [3] = experiment: Open field test; format: in vivo; conditions: 12.5 mg/kg i.p., 90 min after injection, 30 min test
How it was run: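 Male and female FVB/NJ mice, 108–148 days old, tested in the light phase, were given 12.5 mg/kg i.p. or vehicle ([…]). After 90 min in the home cage, each was placed centrally in a 43×43×33 cm chamber under dim light inside a sound- and light-attenuating box for 30 min of free exploration. An infrared beam grid tracked distance traveled.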

SMILES: COCCCn1ccc2cc(-c3cc(-c4ccccc4)cc(=O)n3O)cnc21 [Chugai-3d]
IC50 (human GLO1; reported by Chugai Pharmaceuticals): 11 nM

SMILES: O=S(=O)(Nc1ccc(-c2ccc(Cl)cc2)c2cccnc12)c1ccccn1 [Compound 48, N-(5-(4-Chlorophenyl)quinolin-8-yl)pyridine-2-sulfonamide]
observed toxicity (mice; i.p. doses of 50 mg/kg and higher): visibly toxic

IC50 [1]: 1900 ± 200 nM
SMILES: O=c1cc(-c2ccccc2)cc(-c2ccccc2)n1O [Chugai-1, 1-hydroxy-4,6-diphenylpyridin-2(1H)-one, reference compound]
IC50 (human GLO1; value reported in the original literature report): 1190 nM

inhibition in second MBP library screening ([1]; fragment concentration 50 μM): essentially complete inhibition
SMILES: CS(=O)(=O)Nc1cccc2cccnc12 [Compound 8-MSQ, N-(Quinolin-8-yl)methanesulfonamide]

SMILES: N#Cc1ccccc1S(=O)(=O)Nc1cccc2cccnc12 [Compound 20, 2-Cyano-N-(quinolin-8-yl)benzenesulfonamide]
GLO1 inhibition compared with 8-MSQ, in words [1]: not tolerated

improvement in inhibition relative to 8-MSQ ([1]; ratio of IC50 values vs 8-MSQ): 2 fold
SMILES: O=S(=O)(Nc1cccc2cccnc12)c1ccccc1 [Compound 8, N-(Quinolin-8-yl)benzenesulfonamide]

improvement in inhibition relative to 8-MSQ ([1]; ratio of IC50 values vs 8-MSQ): ~ 14 fold
SMILES: O=S(=O)(Nc1cccc2cccnc12)c1ccccn1 [Compound 23, N-(Quinolin-8-yl)pyridine-2-sulfonamide]

SMILES: COc1ccccc1S(=O)(=O)Nc1cccc2cccnc12 [Compound 17, 2-Methoxy-N-(quinolin-8-yl)benzenesulfonamide]
GLO1 inhibition compared with 8-MSQ, in words [1]: not tolerated

loss of affinity compared to 8-MSQ ([1]; ratio of IC50 values vs 8-MSQ): ~ 2 fold
SMILES: Cc1ccc2cccc(NS(C)(=O)=O)c2n1 [Compound 7, N-(2-Methylquinolin-8-yl)methanesulfonamide]

SMILES: CS(=O)(=O)Nc1ccc(N2CCOCC2)c2cccnc12 [Compound 46, N-(5-Morpholinoquinolin-8-yl)methanesulfonamide]
GLO1 inhibition compared with 8-MSQ, in words [1]: not well tolerated

SMILES: CS(=O)(=O)Nc1ccc(-c2cncnc2)c2cccnc12 [Compound 39, N-(5-(Pyrimidin-5-yl)quinolin-8-yl)methanesulfonamide]
GLO1 inhibition compared with 8-MSQ, in words [1]: not well tolerated

SMILES: CS(=O)(=O)Nc1ccc(-c2ccncc2)c2cccnc12 [Compound 38, N-(5-(Pyridin-4-yl)quinolin-8-yl)methanesulfonamide]
GLO1 inhibition compared with 8-MSQ, in words [1]: not well tolerated

GLO1 inhibition compared with 8-MSQ, in words [1]: slight increase in inhibition
SMILES: Cc1ccc2cccc(NS(=O)(=O)c3ccccc3)c2n1 [Compound 9, N-(2-Methylquinolin-8-yl)benzenesulfonamide]

SMILES: COc1cc(CCc2cc(NS(=O)(=O)c3ccccn3)c3ncccc3c2)cc(OC)c1 [Compound 60, N-(6-(3,5-Dimethoxyphenethyl)quinolin-8-yl)pyridine-2-sulfonamide]
observational assessment of toxicity (mice; doses up to 100 mg/kg i.p.): no adverse responses
immobility in the FST vs vehicle (FVB/NJ mice [2]): reduction in percent immobility; also recorded: significant decrease in the time spent immobile; also recorded: reduced immobility
increase of MG levels in brain vs vehicle-treated mice (MG levels in brain; 12.5 mg/kg i.p., between 30 and 240 min post-dose): approximately 11 fold
MG per mg brain tissue (MG levels in brain; 12.5 mg/kg i.p.): 11.8±4.1 ng/mg of brain tissue
MG per mg brain tissue (MG levels in brain; 25 mg/kg i.p.): 14.1±3.1 ng/mg of brain tissue
increase in brain MG levels compared to vehicle-treated mice (MG levels in brain; summary statement in discussion): > 10 fold
locomotor activity in open field vs vehicle (FVB/NJ mice [3]): no effect

SMILES: CS(=O)(=O)Nc1ccc(N2CCCCC2)c2cccnc12 [Compound 45, N-(5-(Piperidin-1-yl)quinolin-8-yl)methanesulfonamide]
GLO1 inhibition compared with 8-MSQ, in words [1]: not well tolerated
